Activity calls are given as the source filed them. The calls are words filed in the database; no cut-off is given here.
How the values were obtained:
HUVEC [1] = assay: Growth inhibition of HUVEC at 10 uM after 72 hrs by CellTiter-Glo assay relative to control; assay type: functional; conditions: Homo sapiens, read-out: GI
How it was run: (§1)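 Cells in exponential phase seeded at 2000–4000 cells/well, then exposed 72 h at 37 °C, 5% CO2 with 0.1% final DMSO. Single-point screen at 10 μM final. […] Read-out was CellTiter-Glo luminescence.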

A-431 = assay: Growth inhibition of human A431 cells at 10 uM after 72 hrs by CellTiter-Glo assay relative to control; assay type: functional; conditions: A-431, 72 h, read-out: GI
How it was run: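 A431 cells seeded at 2000–4000 cells/well and treated with 10 μM final compound, 0.1% DMSO, for 72 h at 37 °C, 5% CO2. Viability read by CellTiter-Glo. Inhibition ratio = 1 − Vsample/Vvehicle control; triplicate.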

MDA-MB-435 [2] = assay: Growth inhibition of human MDA-MB-435 cells at 10 uM after 72 hrs by CellTiter-Glo assay relative to control; assay type: functional; conditions: MDA-MB-435, 72 h, read-out: GI; how it was run: as §1
HUVEC [3] = assay: Growth inhibition of HUVEC after 72 hrs by CellTiter-Glo assay; assay type: functional, cell-based; conditions: Homo sapiens; how it was run: as §1
MDA-MB-435 [4] = assay: Growth inhibition of human MDA-MB-435 cells after 72 hrs by CellTiter-Glo assay; assay type: functional, cell-based; conditions: MDA-MB-435, 72 h; how it was run: as §1
[5] = biological target: Ephrin type-A receptor 8 (Homo sapiens) (UniProt P29322); assay: Inhibition of human EPHA8 at 0.5 uM relative to control
Homo sapiens [6] = organism: Homo sapiens; assay: Inhibition of human PDGFR at 0.5 uM relative to control
[7] = biological target: Receptor-type tyrosine-protein kinase FLT3 (Homo sapiens) (UniProt P36888); assay: Inhibition of human Flt3 at 0.5 uM relative to control
[8] = biological target: TRAF2 and NCK-interacting protein kinase (Homo sapiens) (UniProt Q9UKE5); assay: Inhibition of human TNIK at 0.5 uM relative to control
[9] = biological target: Tyrosine-protein kinase HCK (Homo sapiens) (UniProt P08631); assay: Inhibition of human HCK at 0.5 uM relative to control
[10] = biological target: Vascular endothelial growth factor receptor 1 (Homo sapiens) (UniProt P17948); assay: Inhibition of human Flt1 at 0.5 uM relative to control
[11] = biological target: Mitogen-activated protein kinase kinase kinase kinase 5 (Homo sapiens) (UniProt Q9Y4K4); assay: Inhibition of human KHS at 0.5 uM relative to control
[12] = biological target: Ephrin type-A receptor 7 (Homo sapiens) (UniProt Q15375); assay: Inhibition of human EPHA7 at 0.5 uM relative to control
[13] = biological target: Vascular endothelial growth factor receptor 3 (Homo sapiens) (UniProt P35916); assay: Inhibition of human Flt4 at 0.5 uM relative to control
[14] = biological target: STE20-like serine/threonine-protein kinase (Homo sapiens) (UniProt Q9H2G2); assay: Inhibition of human SLK at 0.5 uM relative to control
[15] = biological target: Ephrin type-A receptor 4 (Homo sapiens) (UniProt P54764); assay: Inhibition of human EPHA4 at 0.5 uM relative to control
[16] = biological target: Ephrin type-A receptor 3 (Homo sapiens) (UniProt P29320); assay: Inhibition of human EPHA3 at 0.5 uM relative to control
[17] = biological target: Ephrin type-A receptor 2 (Homo sapiens) (UniProt P29317); assay: Inhibition of human EPHA2 at 0.5 uM relative to control
[18] = biological target: Ephrin type-A receptor 5 (Homo sapiens) (UniProt P54756); assay: Inhibition of human EPHA5 at 0.5 uM relative to control
Homo sapiens [19] = organism: Homo sapiens; assay: Inhibition of human DDR at 0.5 uM relative to control
[20] = biological target: T1, Vascular endothelial growth factor receptor 2 (Homo sapiens, UniProt P35968); conditions: at 10 µM
[21] = biological target: T1, Vascular endothelial growth factor receptor 2

T1 sequence (P35968 whole entry): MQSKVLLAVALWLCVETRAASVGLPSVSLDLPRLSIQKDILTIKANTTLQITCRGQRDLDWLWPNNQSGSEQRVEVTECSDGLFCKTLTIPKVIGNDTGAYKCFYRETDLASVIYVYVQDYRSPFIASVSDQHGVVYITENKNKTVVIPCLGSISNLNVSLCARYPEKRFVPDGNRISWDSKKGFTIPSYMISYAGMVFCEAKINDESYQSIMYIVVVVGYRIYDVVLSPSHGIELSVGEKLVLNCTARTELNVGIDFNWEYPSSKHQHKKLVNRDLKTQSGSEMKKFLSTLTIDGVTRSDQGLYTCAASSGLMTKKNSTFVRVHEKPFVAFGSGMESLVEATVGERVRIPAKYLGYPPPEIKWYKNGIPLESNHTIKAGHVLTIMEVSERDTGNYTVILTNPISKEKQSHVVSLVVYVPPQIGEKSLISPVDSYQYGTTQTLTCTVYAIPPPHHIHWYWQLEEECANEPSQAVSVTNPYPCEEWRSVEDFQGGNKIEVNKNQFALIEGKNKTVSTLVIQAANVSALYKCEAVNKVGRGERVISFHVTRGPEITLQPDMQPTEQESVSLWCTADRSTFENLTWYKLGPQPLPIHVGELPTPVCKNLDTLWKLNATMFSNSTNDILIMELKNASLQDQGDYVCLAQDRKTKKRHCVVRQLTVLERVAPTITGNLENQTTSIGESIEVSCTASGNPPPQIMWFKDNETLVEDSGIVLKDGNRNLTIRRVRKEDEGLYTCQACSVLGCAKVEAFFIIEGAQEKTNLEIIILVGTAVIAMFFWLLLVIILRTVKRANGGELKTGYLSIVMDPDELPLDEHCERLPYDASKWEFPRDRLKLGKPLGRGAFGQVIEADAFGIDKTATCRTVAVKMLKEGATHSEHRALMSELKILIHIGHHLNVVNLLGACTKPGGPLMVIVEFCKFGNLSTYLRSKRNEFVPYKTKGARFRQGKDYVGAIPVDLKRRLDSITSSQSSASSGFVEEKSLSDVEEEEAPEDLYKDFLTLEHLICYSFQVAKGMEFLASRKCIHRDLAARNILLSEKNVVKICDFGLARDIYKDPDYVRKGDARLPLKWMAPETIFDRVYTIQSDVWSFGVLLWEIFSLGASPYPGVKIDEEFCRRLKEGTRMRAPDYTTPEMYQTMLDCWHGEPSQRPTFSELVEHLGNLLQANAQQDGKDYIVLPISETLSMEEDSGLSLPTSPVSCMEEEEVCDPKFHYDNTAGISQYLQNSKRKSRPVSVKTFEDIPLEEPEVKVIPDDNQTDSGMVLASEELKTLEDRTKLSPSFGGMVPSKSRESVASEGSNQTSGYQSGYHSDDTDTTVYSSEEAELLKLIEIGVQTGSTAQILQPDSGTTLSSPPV
Chain of Mitogen-activated protein kinase kinase kinase kinase 5 (Homo sapiens) (Q9Y4K4 whole entry, looked up): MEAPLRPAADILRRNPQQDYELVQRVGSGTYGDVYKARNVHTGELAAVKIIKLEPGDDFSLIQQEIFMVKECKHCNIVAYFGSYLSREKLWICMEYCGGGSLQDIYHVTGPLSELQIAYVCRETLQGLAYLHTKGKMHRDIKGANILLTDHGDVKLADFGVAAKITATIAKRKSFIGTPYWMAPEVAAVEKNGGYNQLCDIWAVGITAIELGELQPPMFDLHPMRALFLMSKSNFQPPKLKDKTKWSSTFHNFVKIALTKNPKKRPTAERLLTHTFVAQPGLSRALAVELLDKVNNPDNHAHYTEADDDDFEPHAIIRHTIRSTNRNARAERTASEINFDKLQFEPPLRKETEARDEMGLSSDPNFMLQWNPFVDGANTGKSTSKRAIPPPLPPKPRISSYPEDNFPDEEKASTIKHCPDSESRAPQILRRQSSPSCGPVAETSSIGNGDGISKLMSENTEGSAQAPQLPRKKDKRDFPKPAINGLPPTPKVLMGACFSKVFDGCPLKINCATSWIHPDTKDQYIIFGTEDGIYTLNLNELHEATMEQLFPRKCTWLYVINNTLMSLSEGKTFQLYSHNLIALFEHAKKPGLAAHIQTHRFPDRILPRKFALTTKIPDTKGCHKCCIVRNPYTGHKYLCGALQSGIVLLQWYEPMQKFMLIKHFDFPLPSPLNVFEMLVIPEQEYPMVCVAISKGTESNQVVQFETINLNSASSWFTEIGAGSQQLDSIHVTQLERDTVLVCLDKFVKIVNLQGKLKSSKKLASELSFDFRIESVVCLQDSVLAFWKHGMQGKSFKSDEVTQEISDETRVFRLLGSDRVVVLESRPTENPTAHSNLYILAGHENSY
Chain of Tyrosine-protein kinase HCK (Homo sapiens) (P08631 2-526 limits assumed): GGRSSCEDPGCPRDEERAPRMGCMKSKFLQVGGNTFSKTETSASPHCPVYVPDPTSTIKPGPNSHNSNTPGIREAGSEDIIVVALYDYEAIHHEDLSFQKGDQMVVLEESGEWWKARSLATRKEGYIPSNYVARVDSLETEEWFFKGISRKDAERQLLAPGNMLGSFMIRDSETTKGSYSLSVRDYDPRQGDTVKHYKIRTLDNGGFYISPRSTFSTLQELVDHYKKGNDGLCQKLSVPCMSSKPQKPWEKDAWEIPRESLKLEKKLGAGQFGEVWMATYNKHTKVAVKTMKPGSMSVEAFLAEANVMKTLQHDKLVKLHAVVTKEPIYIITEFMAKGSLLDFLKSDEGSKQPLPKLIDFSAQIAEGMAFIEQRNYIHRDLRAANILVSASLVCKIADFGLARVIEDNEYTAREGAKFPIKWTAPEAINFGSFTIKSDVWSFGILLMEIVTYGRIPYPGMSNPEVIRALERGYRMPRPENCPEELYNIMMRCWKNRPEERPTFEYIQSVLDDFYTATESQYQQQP
Chain of Vascular endothelial growth factor receptor 3 (Homo sapiens) (P35916 whole entry): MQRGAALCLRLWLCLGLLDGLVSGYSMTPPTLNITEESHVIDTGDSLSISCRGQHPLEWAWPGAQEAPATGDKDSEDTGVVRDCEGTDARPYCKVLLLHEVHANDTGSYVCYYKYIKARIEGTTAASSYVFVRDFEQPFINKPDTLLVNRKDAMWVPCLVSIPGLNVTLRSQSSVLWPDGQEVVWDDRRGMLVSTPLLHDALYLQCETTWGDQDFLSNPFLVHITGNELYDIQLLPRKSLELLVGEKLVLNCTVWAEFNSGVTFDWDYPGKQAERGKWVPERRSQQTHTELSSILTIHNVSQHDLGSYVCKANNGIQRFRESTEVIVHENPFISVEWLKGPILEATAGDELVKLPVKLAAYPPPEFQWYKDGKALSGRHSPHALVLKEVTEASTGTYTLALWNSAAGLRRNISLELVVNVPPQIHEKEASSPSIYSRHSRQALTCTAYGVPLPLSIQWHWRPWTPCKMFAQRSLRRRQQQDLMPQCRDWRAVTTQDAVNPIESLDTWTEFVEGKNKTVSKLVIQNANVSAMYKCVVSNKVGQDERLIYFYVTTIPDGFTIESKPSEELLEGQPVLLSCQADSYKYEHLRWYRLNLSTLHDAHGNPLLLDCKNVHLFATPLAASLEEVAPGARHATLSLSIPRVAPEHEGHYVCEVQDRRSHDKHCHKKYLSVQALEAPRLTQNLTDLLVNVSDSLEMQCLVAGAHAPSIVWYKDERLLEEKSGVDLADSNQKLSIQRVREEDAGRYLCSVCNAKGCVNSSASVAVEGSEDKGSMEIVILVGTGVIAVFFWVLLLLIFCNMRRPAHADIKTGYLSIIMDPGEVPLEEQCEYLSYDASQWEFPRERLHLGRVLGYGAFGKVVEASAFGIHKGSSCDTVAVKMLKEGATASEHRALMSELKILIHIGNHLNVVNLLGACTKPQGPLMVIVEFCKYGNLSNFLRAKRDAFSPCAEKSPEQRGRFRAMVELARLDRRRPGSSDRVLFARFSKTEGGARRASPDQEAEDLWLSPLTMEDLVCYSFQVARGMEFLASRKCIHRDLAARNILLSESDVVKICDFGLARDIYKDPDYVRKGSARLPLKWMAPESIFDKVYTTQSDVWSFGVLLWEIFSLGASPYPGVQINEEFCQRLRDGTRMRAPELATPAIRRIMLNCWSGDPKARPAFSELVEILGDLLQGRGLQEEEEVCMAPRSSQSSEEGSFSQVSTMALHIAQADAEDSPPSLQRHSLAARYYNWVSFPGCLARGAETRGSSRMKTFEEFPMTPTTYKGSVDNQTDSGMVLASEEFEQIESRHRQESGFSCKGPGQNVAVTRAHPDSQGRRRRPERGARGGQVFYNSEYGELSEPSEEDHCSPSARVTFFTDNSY
Chain of Ephrin type-A receptor 8 (Homo sapiens) (P29322 whole entry): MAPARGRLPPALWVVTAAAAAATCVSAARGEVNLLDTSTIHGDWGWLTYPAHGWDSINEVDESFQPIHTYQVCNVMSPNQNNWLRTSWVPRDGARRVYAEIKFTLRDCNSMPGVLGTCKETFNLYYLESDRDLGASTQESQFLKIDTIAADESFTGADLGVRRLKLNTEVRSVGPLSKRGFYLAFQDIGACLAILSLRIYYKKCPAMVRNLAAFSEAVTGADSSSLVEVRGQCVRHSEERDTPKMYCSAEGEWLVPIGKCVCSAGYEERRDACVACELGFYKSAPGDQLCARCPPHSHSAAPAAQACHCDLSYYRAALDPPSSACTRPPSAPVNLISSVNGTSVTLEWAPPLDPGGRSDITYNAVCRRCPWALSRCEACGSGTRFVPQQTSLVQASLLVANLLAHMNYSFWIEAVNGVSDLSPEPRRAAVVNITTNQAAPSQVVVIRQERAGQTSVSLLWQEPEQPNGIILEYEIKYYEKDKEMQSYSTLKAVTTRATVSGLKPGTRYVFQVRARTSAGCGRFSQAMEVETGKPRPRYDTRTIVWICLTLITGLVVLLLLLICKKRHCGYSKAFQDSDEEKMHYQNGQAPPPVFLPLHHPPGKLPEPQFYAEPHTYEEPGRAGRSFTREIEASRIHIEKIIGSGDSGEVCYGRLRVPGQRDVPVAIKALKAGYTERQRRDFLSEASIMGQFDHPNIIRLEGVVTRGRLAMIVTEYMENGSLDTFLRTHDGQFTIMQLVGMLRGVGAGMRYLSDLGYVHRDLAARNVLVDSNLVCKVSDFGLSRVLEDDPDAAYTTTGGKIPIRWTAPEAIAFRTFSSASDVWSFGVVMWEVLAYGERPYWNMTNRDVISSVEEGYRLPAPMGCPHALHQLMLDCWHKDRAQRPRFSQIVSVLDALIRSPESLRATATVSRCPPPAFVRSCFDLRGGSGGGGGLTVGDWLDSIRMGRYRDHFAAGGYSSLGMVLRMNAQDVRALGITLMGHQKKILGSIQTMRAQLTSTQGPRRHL

| SMILES | inhibition of growth at 10 µM (HUVEC [1]) | inhibition of growth at 10 µM (A-431) | inhibition of growth at 10 µM (MDA-MB-435 [2]) | IC50 (HUVEC [3]) | also measured |
| --- | --- | --- | --- | --- | --- |
| COc1cc2ncnc(Oc3ccc(NC(=O)Nc4cc(C)on4)c4ccccc34)c2cc1OC | 61.9% | -1.52% | 0.23% | – | – |
| CNC(=O)c1cc(Oc2ccc(NC(=O)Nc3ccc(Cl)c(C(F)(F)F)c3)cc2)ccn1 [SORAFENIB] | 84.7% | 68.9% | 91.9% | 1.49 µM | IC50 (MDA-MB-435 [4]): 2.11 µM |
| COc1cc2ncnc(Oc3ccc(NC(=O)NC4CC4)c4ccccc34)c2cc1OC | 63.9% | 15.1% | 1.48% | – | – |
| COc1cc2ncnc(Oc3ccc(NC(=O)Nc4ccc(Cl)c(C(F)(F)F)c4)c4ccccc34)c2cc1OC | 82.9% | 14.9% | 95.1% | 2.97 µM | IC50 (MDA-MB-435 [4]): 3.79 µM |
| CCN(CC)CCNC(=O)c1c(C)[nH]c(/C=C2\C(=O)Nc3ccc(F)cc32)c1C | – | – | – | – | inhibition [5]: Active; inhibition (Homo sapiens [6]): Active; inhibition [7]: Active; inhibition [8]: Active; inhibition [9]: Active; inhibition [10]: Active; inhibition [11]: Active; inhibition [12]: Active; inhibition [13]: Active; inhibition [14]: Active; inhibition [15]: Active; inhibition [16]: Active; inhibition [17]: Active; inhibition [18]: Active; inhibition (Homo sapiens [19]): Active |
| COc1cc2ncnc(Oc3ccc(NC(=O)Nc4ccc(Cl)c(C(F)(F)F)c4)c4cccnc34)c2cc1OC | 51.5% | 21% | 44.3% | – | – |
| COc1cc2ncnc(Oc3ccc(NC(=O)Nc4cccc(C(F)(F)F)c4)c4ccccc34)c2cc1OC | 66.8% | -4.51% | 24.5% | – | inhibition [20]: 99%; IC50 [21]: 0.0288 µM |
| COc1cc2ncnc(Oc3ccc(NS(=O)(=O)c4ccccc4)c4ccccc34)c2cc1OC | – | – | – | – | inhibition [20]: 44.3%; IC50 [21]: > 10 µM |
| COc1cc2ncnc(Oc3ccc(NC(=O)Nc4cnn(C(C)C)c4)c4ccccc34)c2cc1OC | 93.6% | 49.9% | 27.7% | 0.63 µM | – |

Source: ChEMBL document CHEMBL4028913, “Discovery of Novel Potent VEGFR-2 Inhibitors Exerting Significant Antiproliferative Activity against Cancer Cell Lines” (J Med Chem, 2018)
